Experimental data from ChEMBL document CHEMBL3102854, “Design, synthesis and in vitro cytotoxicity evaluation of 5-(2-carboxyethenyl)isatin derivatives as anticancer agents” (Bioorg Med Chem Lett, 2014).

Assays:
[1] = system: HepG2; test: Cytotoxicity against human HepG2 cells after 48 hrs by MTT assay; type: functional, cell-based; details: HepG2, 48 h
In short: (§1)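 Cells seeded at 5 × 10⁴ cells/mL and allowed to settle 2 h (K562) or overnight (HepG2, HT-29). Compound in DMSO added, then 48 h further culture. Viability read by MTT with a microplate reader, normalized to DMSO-treated controls set as 100%. IC₅₀ obtained by nonlinear regression; each compound measured three times.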

[2] = system: HT-29; test: Cytotoxicity against human HT-29 cells after 48 hrs by MTT assay; type: functional, cell-based; details: HT-29, 48 h; in short: as §1
[3] = system: K562; test: Cytotoxicity against human K562 cells after 48 hrs by MTT assay; type: functional, cell-based; details: K562, 48 h; in short: as §1
[4] = system: K562; test: Induction of apoptosis in human K562 cells at 30 nM after 12 hrs using annexin V-FITC and propidium iodide staining by flow cytometric analysis relative to control; type: functional
In short: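 K562 cells cultured without or with 30 nM compound for 12 h. 1 × 10⁶ cells resuspended in binding buffer containing annexin V-FITC and propidium iodide and incubated 15 min. Further binding buffer added, then cells analysed by flow cytometry for phosphatidylserine exposure.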

Row | SMILES | IC50 [1] | IC50 [2] | IC50 [3] | Activity [4]
1 | CCN1C(=O)C(=O)c2cc(/C=C/C(=O)OC)ccc21 | 400 nM | 210 nM | 170 nM | –
2 | COc1ccc(CN2C(=O)C(=O)c3cc(/C=C/C(=O)OCCO)ccc32)cc1 | 860 nM | 550 nM | 40 nM | –
3 | COC(=O)/C=C/c1ccc2c(c1)C(=O)C(=O)N2Cc1ccc(C(F)(F)F)cc1 | 70 nM | 40 nM | 40 nM | –
4 | O=C1Nc2ccc(F)cc2C1=O [5-FLUOROISATIN] | > 10000 nM | > 10000 nM | > 10000 nM | –
5 | COC(=O)/C=C/c1ccc2c(c1)C(=O)C(=O)N2Cc1ccc(Br)cc1 | 40 nM | 30 nM | 6 nM | 32.2%
6 | COC(=O)/C=C/c1ccc2c(c1)C(=O)C(=O)N2Cc1cccc(Br)c1 | 170 nM | 240 nM | 30 nM | –
7 | COC(=O)/C=C/c1ccc2c(c1)C(=O)C(=O)N2Cc1ccccc1 | 40 nM | 70 nM | 40 nM | –
8 | COc1ccc(CN2C(=O)C(=O)c3cc(/C=C/C(N)=O)ccc32)cc1 | 890 nM | 560 nM | 200 nM | –
9 | COC(=O)/C=C/c1ccc2c(c1)C(=O)C(=O)N2Cc1cc(C)cc(C)c1 | 150 nM | 70 nM | 40 nM | –
10 | COc1ccc2c(c1)C(=O)C(=O)N2 [5-METHOXYISATIN] | > 10000 nM | > 10000 nM | > 10000 nM | –
11 | O=C1C(=O)N(Cc2ccc(Br)cc2)c2ccc(/C=C/C(=O)N3CCCC3)cc21 | 6300 nM | 4420 nM | 1710 nM | –
12 | CC[C@@]1(O)C(=O)OCc2c1cc1n(c2=O)Cc2cc3ccccc3nc2-1 [CAMPTOTHECIN] | 50 nM | 60 nM | 40 nM | –
13 | COC(=O)/C=C/c1ccc2c(c1)C(=O)C(=O)N2C | 530 nM | 300 nM | 340 nM | –
14 | COC(=O)/C=C/c1ccc2c(c1)CC(=O)N2Cc1ccc(OC)cc1 | 9170 nM | 3720 nM | 990 nM | –
15 | COC(=O)/C=C/c1ccc2c(c1)C(=O)C(=O)N2CCOc1ccccc1 | 210 nM | 200 nM | 60 nM | –
16 | COC(=O)/C=C/c1ccc2c(c1)/C(=N/O)C(=O)N2Cc1ccc(OC)cc1 | 3560 nM | 4940 nM | 2110 nM | –
17 | Cc1ccc2c(c1)C(=O)C(=O)N2 | > 10000 nM | > 10000 nM | > 10000 nM | –
18 | COc1ccc(CN2C(=O)C(=O)c3cc(/C=C/C(=O)OC(C)(C)C)ccc32)cc1 | 620 nM | 480 nM | 50 nM | –
19 | CCOC(=O)/C=C/c1ccc2c(c1)C(=O)C(=O)N2Cc1ccc(OC)cc1 | 90 nM | 60 nM | 10 nM | –
20 | COC(=O)/C=C/c1ccc2c(c1)C(O)C(=O)N2Cc1ccc(OC)cc1 (stereo not given) | 380 nM | 320 nM | 30 nM | –
21 | COC(=O)/C=C/c1cccc2c1N(Cc1ccc(OC)cc1)C(=O)C2=O | > 10000 nM | > 10000 nM | 4130 nM | –
22 | COC(=O)/C=C/c1ccc2c(c1)C1(OCCO1)C(=O)N2Cc1ccc(OC)cc1 | > 10000 nM | > 10000 nM | 4890 nM | –
23 | COC(=O)/C=C/c1ccc2c(c1)C(=O)C(=O)N2 | 370 nM | 270 nM | 220 nM | –
24 | NC(=O)/C=C/c1ccc2c(c1)C(=O)C(=O)N2Cc1ccc(Br)cc1 | > 10000 nM | 550 nM | 300 nM | –
25 | COC(=O)/C=C/c1ccc2c(c1)N(Cc1ccc(OC)cc1)C(=O)C2=O | > 10000 nM | > 10000 nM | 4860 nM | –
26 | COC(=O)/C=C/c1ccc2c(c1)C(=O)C(=O)N2Cc1ccc(C)cc1 | 40 nM | 30 nM | 40 nM | –

Row | SMILES | IC50 [1] | IC50 [2] | IC50 [3] | Activity [4]
27 | COC(=O)/C=C/c1ccc2c(c1)C1(OCCO1)C(=O)N2Cc1ccc(Br)cc1 | 7470 nM | 5110 nM | 2630 nM | –
28 | COC(=O)/C=C/c1ccc2c(c1)/C(=N/O)C(=O)N2Cc1ccc(Br)cc1 | 9960 nM | 3640 nM | 2920 nM | –
29 | O=C1Nc2ccc(Br)cc2C1=O | > 10000 nM | > 10000 nM | > 10000 nM | –
30 | COC(=O)/C=C/c1ccc2c(c1)C(=O)C(=O)N2Cc1ccc(F)cc1 | 40 nM | 60 nM | 30 nM | –
31 | COC(=O)/C=C/c1ccc2c(c1)C(=O)C(=O)N2Cc1ccc2ccccc2c1 | 90 nM | 100 nM | 40 nM | –
32 | CCCCOC(=O)/C=C/c1ccc2c(c1)C(=O)C(=O)N2Cc1ccc(Br)cc1 | 650 nM | 600 nM | 150 nM | –
33 | O=C1C(=O)N(Cc2ccc(Br)cc2)c2ccc(/C=C/C(=O)N3CCOCC3)cc21 | 7790 nM | 4590 nM | 1380 nM | –
34 | COC(=O)/C=C/c1ccc2c(c1)C(=O)C(=O)N2Cc1ccc(Cl)c(Cl)c1 | 160 nM | 210 nM | 60 nM | –
35 | COC(=O)/C=C/c1cccc2c1C(=O)C(=O)N2Cc1ccc(OC)cc1 | 5490 nM | 3120 nM | 350 nM | –
36 | COC(=O)/C=C/c1ccc2c(c1)C(O)C(=O)N2Cc1ccc(Br)cc1 (stereo not given) | 670 nM | 660 nM | 260 nM | –
37 | COC(=O)/C=C/c1ccc2c(c1)C(=O)C(=O)N2Cc1ccccc1Br | 260 nM | 240 nM | 70 nM | –
38 | O=C(/C=C/c1ccc2c(c1)C(=O)C(=O)N2Cc1ccc(Br)cc1)OCCO | 3660 nM | 680 nM | 50 nM | –
39 | CCCCOC(=O)/C=C/c1ccc2c(c1)C(=O)C(=O)N2Cc1ccc(OC)cc1 | 630 nM | 420 nM | 40 nM | –
40 | COc1ccc(CN2C(=O)C(=O)c3cc(/C=C/C(=O)N4CCCC4)ccc32)cc1 | 7810 nM | 5230 nM | 460 nM | –
41 | COc1ccc(CN2C(=O)C(=O)c3cc(/C=C/C(=O)N4CCOCC4)ccc32)cc1 | 7380 nM | 4240 nM | 720 nM | –
42 | CC(C)(C)OC(=O)/C=C/c1ccc2c(c1)C(=O)C(=O)N2Cc1ccc(Br)cc1 | 2050 nM | 730 nM | 290 nM | –
43 | CCCCc1ccc2c(c1)C(=O)C(=O)N2 | > 10000 nM | > 10000 nM | > 10000 nM | –
44 | O=C1Nc2ccccc2C1=O [ISATIN] | > 10000 nM | > 10000 nM | > 10000 nM | –
45 | CCOC(=O)/C=C/c1ccc2c(c1)C(=O)C(=O)N2Cc1ccc(Br)cc1 | 290 nM | 50 nM | 30 nM | –
46 | COC(=O)/C=C/c1ccc2c(c1)C(=O)C(=O)N2Cc1ccc(C#N)cc1 | 50 nM | 50 nM | 30 nM | –
47 | COC(=O)/C=C/c1ccc2c(c1)CC(=O)N2Cc1ccc(Br)cc1 | > 10000 nM | > 10000 nM | 3160 nM | –
48 | COC(=O)/C=C/c1ccc2c(c1)C(=O)C(=O)N2Cc1ccc(OC)cc1 | 30 nM | 30 nM | 3 nM | 37.2%
49 | COc1ccc(CN2C(=O)C(=O)c3cc(/C=C/C(=O)O)ccc32)cc1 | > 10000 nM | > 10000 nM | > 10000 nM | –
50 | O=C1Nc2ccc(Cl)cc2C1=O | > 10000 nM | > 10000 nM | > 10000 nM | –
51 | COC(=O)/C=C/c1ccc2c(c1)C(=O)C(=O)N2Cc1ccc(Cl)cc1 | 40 nM | 60 nM | 30 nM | –
